*1 amine or outer side, *2 acyl side, *3 side chain or, on linkers, in order; H or OH if unused. Where a SMILES comes first, the peptide text is derived from it. [ ]: non-standard residue; d: D form. The star is where a group is joined. ξ: configuration not given here. X1 = CC(C)C[C@H](N[*:1])[C@@H](O)C[C@H](C(=O)[*:2])C(C)C; NH(2-picolyl-N-oxide) = [O-][n+]1ccccc1CN*; NMeH = CN[C@@H](Cc1c[nH]cn1)C(=O)O; NHCH2(2-pyridyl) = c1ccc(CN*)nc1; X2 = CC(=O)NC1C(N*)OC(CO)C(O)C1O; Ile(3ξ) = CCC(C)[C@H](N)C(=O)O; NHC(CH2OH)3 = OCC(CO)(CO)N*; X3 = OCC1OC(N*)C(O)C(O)C1O; Boc = CC(C)(C)OC(=O)*; CO = O=C([*:1])[*:2]

Here are results for 4 compounds from ChEMBL document CHEMBL1125781, “Peptide to glycopeptide: glycosylated oligopeptide renin inhibitors with attenuated in vivo clearance properties” (J Med Chem, 1991).

Format in all cases: functional, organism-based
For test [1], the system named is Rattus norvegicus. The test can be described thus: Serum concentration at 60 min after iv administration in bile duct cannulated rat. In outline:
(§1)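 Anesthetized, bile duct cannulated rats given peptide by tail vein injection, 1 mg kg⁻¹ or the molar equivalent, in 3 mM citric acid/saline vehicle. Blood taken from the orbital sinus at 5 and 60 min. Serum inhibitor concentration measured by renin enzyme activity assay. Percent of recovered dose in bile and urine determined over the 3-h study period. Means, n = 4.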

For test [2], the species on record is Rattus norvegicus. The test can be described thus: Compound was tested for the biliary recovery dose in rats. In outline: as §1
For test [3], the system named is Rattus norvegicus. The test can be described thus: Serum concentration at 5 min after iv administration in bile duct cannulated rat. In outline: as §1
The species entered for test [4] is Rattus norvegicus. Description: Compound was tested for the urinary recovery dose in rats. The note with it: Urine. In outline: as §1
Test [5] deals with Rattus norvegicus. The test can be described thus: Serum concentration at 60 min after iv administration in bile duct cannulated rat. An outline of the steps: as §1
The test system of test [6] is Rattus norvegicus. The test can be described thus: Serum concentration at 5 min after iv administration in bile duct cannulated rat. In outline:
as §1

`CCC(C)[C@H](NC(=O)[C@@H](C[C@H](O)[C@H](CC(C)C)NC(=O)[C@H](Cc1c[nH]cn1)N(C)C(=O)[C@H](Cc1ccccc1)NC(=O)[C@@H]1CCCN1C(=O)[C@H](CC(=O)NC1OC(CO)C(O)C(O)C1NC(C)=O)NC(=O)OC(C)(C)C)C(C)C)C(=O)NCc1cccc[n+]1[O-]` (stereo partly specified) (Boc-D(X2)PF[NMeH][X1][Ile(3ξ)]-{NH(2-picolyl-N-oxide)}): the Serum concentration worked out at 158 nM with Rattus norvegicus [1] and 2580 nM in the test with Rattus norvegicus [3]. For the same compound, the Recovery in the test filed under Rattus norvegicus [2] amounted to 33%; in the test filed under Rattus norvegicus [4], 67%.

Consider `CCC(C)[C@H](NC(=O)[C@@H](C[C@H](O)[C@H](CC(C)C)NC(=O)[C@H](Cc1c[nH]cn1)N(C)C(=O)[C@H](Cc1ccccc1)NC(=O)[C@@H]1CCCN1C(=O)[C@H](CC(=O)NC1OC(CO)C(O)C(O)C1NC(C)=O)NC(=O)OC(C)(C)C)C(C)C)C(=O)NCc1ccccn1` (stereo partly specified) (Boc-D(X2)PF[NMeH][X1][Ile(3ξ)]-{NHCH2(2-pyridyl)}), for which the Recovery worked out at 76% in the test listed under Rattus norvegicus [2] and 24% in the test listed under Rattus norvegicus [4]. In addition, the values for the Serum concentration in the test with Rattus norvegicus [5] and in the test with Rattus norvegicus [3] were 20 nM and 1790 nM, respectively.

Regarding `CCC(C)[C@H](NC(=O)[C@@H](C[C@H](O)[C@H](CC(C)C)NC(=O)[C@H](Cc1c[nH]cn1)N(C)C(=O)[C@H](Cc1ccccc1)NC(=O)[C@@H]1CCCN1C(=O)[C@H](CC(=O)NC1OC(CO)C(O)C(O)C1O)NC(=O)OC(C)(C)C)C(C)C)C(=O)NCc1ccccn1` (stereo partly specified) (Boc-D(X3)PF[NMeH][X1][Ile(3ξ)]-{NHCH2(2-pyridyl)}), the Serum concentration in the test with Rattus norvegicus [1] stood at 39 nM; in the test with Rattus norvegicus [3], 2190 nM. The Recovery in the test filed under Rattus norvegicus [2] came out at 65%; in the test filed under Rattus norvegicus [4], 35%.

Regarding `CCC(C)[C@H](NC(=O)[C@@H](C[C@H](O)[C@H](CC(C)C)NC(=O)[C@H](Cc1c[nH]cn1)N(C)C(=O)[C@H](Cc1ccccc1)NC(=O)[C@@H]1CCCN1C(=O)NC(CO)(CO)CO)C(C)C)C(=O)NCc1cccc[n+]1[O-]` (stereo partly specified) ({NHC(CH2OH)3-CO}-PF[NMeH][X1][Ile(3ξ)]-{NH(2-picolyl-N-oxide)}), the figures for the Recovery in the test listed under Rattus norvegicus [2] and in the test filed under Rattus norvegicus [4] were 83% and 17%, respectively. The Serum concentration was found to be 15 nM in the test on Rattus norvegicus [5] and 1100 nM in the test on Rattus norvegicus [6].
